Test results taken from ChEMBL document CHEMBL3865794, “Novel securinine derivatives as topoisomerase I based antitumor agents” (Eur J Med Chem, 2016).
Activity calls are given as the source filed them. The rule behind the calls is not given here.

Tests used:
[1] = target: T1, DNA topoisomerase 1 (Homo sapiens) (UniProt P11387); assay: Inhibition of DNA topoisomerase 1 (unknown origin) assessed as reduction in relaxation of supercoiled pBR322 plasmid DNA at 100 uM incubated for 30 mins by agarose gel electrophoresis relative to control
T1 sequence (whole entry): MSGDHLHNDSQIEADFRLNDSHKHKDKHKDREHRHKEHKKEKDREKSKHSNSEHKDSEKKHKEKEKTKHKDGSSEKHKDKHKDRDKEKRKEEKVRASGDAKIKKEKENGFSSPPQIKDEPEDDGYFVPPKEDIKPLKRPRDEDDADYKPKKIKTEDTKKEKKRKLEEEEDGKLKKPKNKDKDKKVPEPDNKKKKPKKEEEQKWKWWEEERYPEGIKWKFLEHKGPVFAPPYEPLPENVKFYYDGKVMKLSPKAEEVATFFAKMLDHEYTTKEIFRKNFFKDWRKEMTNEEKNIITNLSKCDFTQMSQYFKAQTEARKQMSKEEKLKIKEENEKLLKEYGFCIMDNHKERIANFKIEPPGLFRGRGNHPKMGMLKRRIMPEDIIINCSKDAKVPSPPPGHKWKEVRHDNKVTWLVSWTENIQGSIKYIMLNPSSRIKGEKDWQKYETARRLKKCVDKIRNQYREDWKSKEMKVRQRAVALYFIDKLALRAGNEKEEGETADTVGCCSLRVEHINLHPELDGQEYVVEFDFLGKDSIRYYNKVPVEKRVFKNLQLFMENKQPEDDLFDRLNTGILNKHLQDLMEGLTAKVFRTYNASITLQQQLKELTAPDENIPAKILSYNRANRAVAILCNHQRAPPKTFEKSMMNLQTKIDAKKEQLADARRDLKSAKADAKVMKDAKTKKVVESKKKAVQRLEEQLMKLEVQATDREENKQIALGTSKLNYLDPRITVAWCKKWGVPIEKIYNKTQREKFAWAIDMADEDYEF
Summary of the method: (§1)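 Supercoiled pBR322 DNA incubated with Topo I in the presence or absence of compound for 30 min at 37 °C. Reaction stopped with dye solution of bromophenol blue, xylene cyanol and glycerol. Products run on 1% agarose in 1× TAE for 40 min, then EB-stained and UV-imaged. Inhibition rate derived from gel gray-scale analysis relative to control. Camptothecin served as positive control.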

[2] = Antiproliferative activity against human SW480 cells after 48 hrs by MTT assay; type: functional, cell-based; conditions: SW480, 48 h
[3] = Growth inhibition of human A549 cells after 72 hrs by MTT assay; type: functional, cell-based; conditions: Homo sapiens, A549, 72 h
Summary of the method: (§2)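 Cells seeded at 5 × 10³ per well and incubated overnight in medium with 10% FBS. Medium then replaced with fresh medium containing compound at […] for 72 h. MTT (5 mg/mL stock, 20 µL per well) added for 4 h at 37 °C, formazan dissolved in DMSO, absorbance read at 570 nm. Each dose run in parallel triplicate. IC50 taken from mean absorbance versus concentration curves.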

[4] = Growth inhibition of human HeLa cells after 72 hrs by MTT assay; type: functional, cell-based; conditions: Homo sapiens, HeLa, 72 h; summary of the method: as §2
[5] = Growth inhibition of human HepG2 cells after 72 hrs by MTT assay; type: functional, cell-based; conditions: Homo sapiens, HepG2, 72 h; summary of the method: as §2
[6] = Growth inhibition of human SH-SY5Y cells after 72 hrs by MTT assay; type: functional, cell-based; conditions: Homo sapiens, SH-SY5Y, 72 h; summary of the method: as §2
[7] = Growth inhibition of human L02 cells after 72 hrs by MTT assay; type: cell-based; conditions: L02, 72 h; summary of the method: as §2
[8] = system: A549; assay: Selectivity index, ratio of IC50 for human L02 cells to IC50 for human A549 cells; type: functional
[9] = target: T1, DNA topoisomerase 1 (Homo sapiens); assay: Inhibition of DNA topoisomerase 1 (unknown origin) assessed as reduction in topoisomerase 1-DNA complex formation preincubated for 20 mins followed by supercoiled pBR322 plasmid DNA addition measured after 3 mins by electrophoretic mobility shift assay
[10] = organism: Bos taurus; assay: Inhibition of calf thymus DNA topoisomerase 1 assessed as DNA-insertion by measuring reduction in conversion of negatively supercoiled pBR322 plasmid DNA to relaxed DNA at 25 uM preincubated followed by substrate addition measured after 30 mins by ethidium bromide staining based agarose gel electrophoresis
Summary of the method: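 Calf thymus Topo I (20 units) and negatively supercoiled pBR322 DNA with test compound or ethidium bromide in Topo I buffer (50 mM Tris-HCl pH 7.5, 10 mM MgCl2, 50 mM KCl, 0.1 mM EDTA, 0.5 mM DTT, BSA), 30 min at 37 °C. 1% agarose gel in 1× TAE, 40 min. Ethidium bromide stain 30 min, UV imaging.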

[11] = target: T1, DNA topoisomerase 1 (Homo sapiens); assay: Inhibition of DNA topoisomerase 1 (unknown origin) assessed as reduction in relaxation of supercoiled pBR322 plasmid DNA incubated for 30 mins by agarose gel electrophoresis; summary of the method: as §1
[12] = organism: Bos taurus; assay: Inhibition of calf thymus DNA topoisomerase 1-mediated DNA cleavage assessed as drug-enzyme-DNA covalent ternary complex formation by measuring increase in linear band using negatively supercoiled pBR322 plasmid DNA as substrate at 25 to 50 uM after 30 mins by agarose gel electrophoresis
Summary of the method: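 Calf thymus Topo I (30 units) and negatively supercoiled pBR322 in Topo I buffer (pH 7.5), 30 min at 37 °C. Test compounds at 25–200, camptothecin at […]. Trapped with 1% SDS, then proteinase K 0.8 mg/mL, 10 min at 50 °C. 1% agarose/TAE run 30 min at 60 V, ethidium bromide stain, second 30-min electrophoresis. Scored as supercoiled-to-nicked/linear conversion under UV.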

For O=C1C=C2C=C[C@@H]3C[C@@]2(O1)[C@H]1CCCCN31 [SECURININE], the inhibition [1] was 23.9%, the IC50 [2] was 25.9 µM and the IC50 [3] was 23.6 µM. The IC50 [4] was 50.2 µM, the IC50 [5] was 36.9 µM and the IC50 [6] was 78.9 µM.
In the case of O=C1O[C@@]23C[C@@H](C=CC2=C1C(O)c1ccc(C(F)(F)F)cc1)N1CCCC[C@@H]13 (stereo in doubt; 4a-6), the IC50 [3] is reported as 2.91 µM, the IC50 [4] is reported as 8.99 µM and the IC50 [5] is reported as 2.42 µM. The IC50 [6] was 8.57 µM, the IC50 [7] was 18.2 µM and the “Ratio IC50” value [8] was 6.26 - 7.56.
O=C1O[C@@]23C[C@@H](C=CC2=C1[C@@H](O)c1ccc([N+](=O)[O-])cc1)N1CCCC[C@@H]13 showed an IC50 [3] of 1.98 µM, an IC50 [4] of 7.99 µM and an IC50 [5] of 4.01 µM. The IC50 [6] was 8.52 µM and the inhibition [9] was “Dose-dependent effect”.
In the case of CC[n+]1c(-c2ccccc2)c2cc(N)ccc2c2ccc(N)cc21, the inhibition [10] is reported as “Active”.
O=C1O[C@@]23C[C@@H](C=CC2=C1C(O)c1ccc([N+](=O)[O-])cc1)N1CCCC[C@@H]13 (stereo partly specified) showed an inhibition [1] of 56.7%, an IC50 [3] of 2.21 µM and an IC50 [4] of 8.26 µM. The inhibition [11] was “Dose-dependent effect”, the IC50 [5] was 4.13 µM and the IC50 [6] was 8.5 µM. For the same molecule, the IC50 [7] was 16.7 µM and the “Ratio IC50” value [8] was 6.26 - 7.56.
With CC[C@@]1(O)C(=O)OCc2c1cc1n(c2=O)Cc2cc3ccccc3nc2-1 [CAMPTOTHECIN] the IC50 [3] was 0.12 µM, the IC50 [4] was 59.1 µM and the IC50 [5] was 29.8 µM. The IC50 [6] was greater than 100 µM and the inhibition [12] was “Active”.
